From publication PMC11094776 (Protein Science : A Publication of the Protein Society, 2024)
Non-standard residues stand in square brackets, D forms with d. Residues, ends and D or L forms follow the SMILES beside them. No end group written: not given here. *: point of attachment. FITC = O=C1OC2(c3ccc(O)cc3Oc3cc(O)ccc32)c2ccc(NC(=S)*)cc21; βAla = NCCC(=O)O

Columns and labels:
[1] = target: AF4 (761–770 aa) derived fluorescent labeled peptide (UniProt P51825); experiment: fluorescence polarisation
[2] = target: DOT1L (879–888 aa) derived fluorescent labeled peptide; experiment: fluorescence polarisation
[3] = target: MBP‐AAAA‐AF9 AHD Q336C/K501C (Homo sapiens, UniProt P42568, Q361C); experiment: Fluorescence polarization direct binding, MBP-AAAA-AF9 AHD Q336C/K501C
How it was run: (§1)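 Fusion protein expressed at 18°C in Rosetta (DE3) cells in TB medium. Cells were lysed by sonication in 50 mM Tris 7.4, 150 mM NaCl, 10% glycerol, 20 mM imidazole, 3 mM TCEP. Protein was captured on Ni-NTA, eluted with a 50–250 mM imidazole gradient, TEV-treated overnight (1:100 w/w), then run on Superdex 200 SEC. Stored at −80°C in 25 mM Tris 7.4, 150 mM NaCl, 1 mM TCEP.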

[4] = target: MBP‐AAA‐AF9 AHD Q336C/A502C (Homo sapiens, UniProt P42568, A502C/Q361C); experiment: Fluorescence polarization direct binding, MBP-AAA-AF9 AHD Q336C/A502C
How it was run: as §1

MBP‐RITK‐AF9 AHD = target: T1, MBP‐RITK‐AF9 AHD (Homo sapiens, UniProt P42568); experiment: Fluorescence polarization direct binding, MBP-RITK-AF9 AHD
T1 sequence (P42568 500-568): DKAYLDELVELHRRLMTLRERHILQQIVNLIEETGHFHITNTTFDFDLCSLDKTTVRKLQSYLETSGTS
How it was run: as §1

MBP‐GS‐AF9 AHD = target: T2, MBP‐GS‐AF9 AHD (Homo sapiens, UniProt P42568); experiment: Fluorescence polarization direct binding, MBP-GS-AF9 AHD
T2 sequence (P42568 500-568): T1 sequence (P42568 500-568)
How it was run: as §1

AF9 AHD = settings: cited from earlier work; for interaction sites within the DOT1L sequence: ref Kuntimaddi et al., 2015
ENL AHD = settings: ref Kabra & Bushweller, 2022; cited from earlier work
MBP‐AAAA‐AF9 AHD = target: T3, MBP‐AAAA‐AF9 AHD (Homo sapiens, UniProt P42568); experiment: Fluorescence polarization direct binding, MBP-AAAA-AF9 AHD
T3 sequence (P42568 500-568): T1 sequence (P42568 500-568)

MBP‐AAA‐AF9 AHD = target: T4, MBP‐AAA‐AF9 AHD (Homo sapiens, UniProt P42568); experiment: Fluorescence polarization direct binding, MBP-AAA-AF9 AHD
T4 sequence (P42568 500-568): T1 sequence (P42568 500-568)

MBP‐RITK‐AF9 AHD (from UniProt P42568 500-568) (domain or fragment)
Kd [1]: 1.31 nM
Kd [2]: 7.86 nM

MBP‐GS‐AF9 AHD (from UniProt P42568 500-568) (domain or fragment)
Kd [2]: 17.9 nM

MBP‐AAA‐AF9 AHD Q336C/A502C (from UniProt P42568 500-568) (domain or fragment)
Kd [2]: 20.9 nM

CC[C@H](C)[C@H](NC(=O)[C@H](CCCCN)NC(=O)[C@@H](NC(=O)[C@H](CCSC)NC(=O)[C@H](CC(C)C)NC(=O)CCNC(=O)CCNC(=O)[C@H](CCCCNC(=S)Nc1ccc2c(c1)C(=O)OC21c2ccc(O)cc2Oc2cc(O)ccc21)NC(C)=O)C(C)C)C(=O)N[C@H](C(=O)N[C@@H](CC(C)C)C(=O)N[C@@H](CC(=O)O)C(=O)N[C@@H](CC(C)C)C(=O)N[C@@H](CC(C)C)C(N)=O)[C@@H](C)O [AF4 (761–770 aa)] (Ac-K(FITC)[βAla][βAla]LMVKITLDLL-NH2)
Kd [3]: 1.26 ± 0.11 nM
Kd [4]: 3.49 ± 0.18 nM
Kd (MBP‐RITK‐AF9 AHD): 1.31 ± 0.05 nM
Kd (MBP‐GS‐AF9 AHD): 3.7 ± 0.94 nM

MBP‐AAA‐AF9 AHD (from UniProt P42568 500-568) (domain or fragment)
Kd [2]: 8.79 nM

LPISIPLSTV [LPISIPLSTV (865–874)]
binding site for the AHD (AF9 AHD; mapped 10-amino acid DOT1L peptide, ref Grigsby et al., 2021, Shen et al., 2013): binding site for the AHD

LPVSIPLASV [LPVSIPLASV (879–888)]
interaction sites within the DOT1L sequence (AF9 AHD): interaction sites

LELQISIVEL [LELQISIVEL (638–647)]
interaction sites within the DOT1L sequence (AF9 AHD): interaction sites

AF4 peptide: AF4 peptide of prior reports (LMVKITLDLL; also: fluorescent label, dye and position not given here)
affinity for AF9 AHD relative to DOT1L peptide (AF9 AHD; prior reports, ref Kabra & Bushweller, 2022, Shen et al., 2013): higher affinity

BCOR peptide (1176–1228): longer BCOR peptide (1176–1228) (TNSSSNHLEDPHYSELTNLKVCIELTGLHPKKQRHLLHLRERWEQQVSAADGK; UniProt Q6W2J9 1176-1228, looked up, fragment)
binding affinity compared with short peptide (1176–1207) (AF9 AHD; AF9 AHD, ref Kabra & Bushweller, 2022): higher binding affinity
binding affinity compared with short peptide (1176–1207) (ENL AHD): higher binding affinity

CC[C@H](C)[C@H](NC(=O)[C@H](CO)NC(=O)[C@@H](NC(=O)[C@@H]1CCCN1C(=O)[C@H](CC(C)C)NC(=O)CCNC(=O)CCNC(=O)[C@H](CCCCNC(=S)Nc1ccc2c(c1)C(=O)OC21c2ccc(O)cc2Oc2cc(O)ccc21)NC(C)=O)C(C)C)C(=O)N1CCC[C@H]1C(=O)N[C@@H](CC(C)C)C(=O)N[C@@H](C)C(=O)N[C@@H](CO)C(=O)N[C@H](C(N)=O)C(C)C [DOT1L (879–888 aa)] (Ac-K(FITC)[βAla][βAla]LPVSIPLASV-NH2)
Kd [3]: 10.7 ± 2.84 nM
Kd [4]: 20.9 ± 2.59 nM
Kd (MBP‐AAAA‐AF9 AHD): 15.6 ± 1.93 nM
Kd (MBP‐RITK‐AF9 AHD): 7.86 ± 0.76 nM
Kd (MBP‐GS‐AF9 AHD): 17.9 ± 3.49 nM
Kd (MBP‐AAA‐AF9 AHD): 8.79 ± 0.41 nM

MBP‐AAAA‐AF9 AHD Q336C/K501C (from UniProt P42568 500-568) (domain or fragment)
Kd [1]: 1.26 nM
Kd [2]: 10.7 nM

MBP‐AAAA‐AF9 AHD (from UniProt P42568 500-568) (domain or fragment)
Kd [2]: 15.6 nM
